We go through four molecules from ChEMBL document CHEMBL2203173 (J Med Chem, 2012).

Active and inactive are the calls of the source. The rule behind the calls is not given here.

The subject of assay [1] is DMS-53. In words: Antitumor activity against human DMS53 cells xenografted in BALB/c nu/nu mouse assessed as reduction in tumor weight at 4 mg/kg, iv administered for 5 days a week measured after 21 days (reference value: 0.830.11 g). Further details: dose 4 mg/kg. The class given is functional, organism-based. The method, boiled down: (§1)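 Nude mice bearing DMS-53 xenografts began dosing once tumors reached 100 mm3. Agents given iv by tail vein 5 days/week in vehicle of 30% propylene glycol/saline, with vehicle controls. Net tumor volume followed for 21 days. Mice sacrificed on day 21 and tumors excised and wet-weighed.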

For assay [2], the system named is DMS-53. The assay is described as follows: Antitumor activity against human DMS53 cells xenografted in BALB/c nu/nu mouse assessed as reduction of tumor volume at 4 mg/kg, iv administered for 5 days a week measured after 21 days (RVb = 922 94 mm'3). Further details: dose 4 mg/kg. The class given is functional, organism-based. The essentials:
as §1

Assay [3] concerns DMS-53. In words: Antitumor activity against human DMS53 cells xenografted in BALB/c nu/nu mouse assessed as reduction of tumor volume at 8 mg/kg, iv administered for 5 days a week measured after 21 days (RVb = 922 94 mm'3). The class given is functional, organism-based. Further details: dose 8 mg/kg. The method, boiled down:
as §1

The test system of assay [4] is DMS-53. In words: Antitumor activity against human DMS53 cells xenografted in BALB/c nu/nu mouse assessed as reduction in tumor weight at 8 mg/kg, iv administered for 5 days per week measured after 21 days (reference value: 0.830.11 g). The class given is functional, organism-based. Further details: dose 8 mg/kg. The method, boiled down: as §1
Assay [5] has as its system DMS-53. The assay is described as follows: Antitumor activity against human DMS53 cell xenografted BALB/c nu/nu mouse assessed as reduction in tumor volume at 10 mg/kg, po administered for 3 times a week measured after 20 days (reference value: 997 155 mm'3). The class given is functional, organism-based. Further details: dose 10 mg/kg. The method, boiled down:
(§2)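 DMS-53 xenograft nude mice gavaged 3 times/week with agent in 30% propylene glycol/saline or with vehicle alone. Net tumor volume followed for 20 days; the study ended when control tumors neared the 1000 mm3 ethical limit. Tumors excised and wet-weighed on day 20. n = 6–11 mice/condition, mean ± SD.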

Assay [6] has as its system DMS-53. The assay is described as follows: Antitumor activity against human DMS53 cell xenografted BALB/c nu/nu mouse assessed as reduction in tumor volume at 20 mg/kg, po administered for 3 times a week measured after 20 days (reference value: 997 155 mm'3). The class given is functional, organism-based. Further details: dose 20 mg/kg. The method, boiled down: as §2

The subject of assay [7] is DMS-53. The assay is described as follows: Antitumor activity against human DMS53 cells xenografted in BALB/c nu/nu mouse assessed as reduction of tumor volume at 3 mg/kg, iv administered for 5 days a week measured after 21 days (RVb = 922 94 mm'3). The class given is functional, organism-based. Further details: dose 3 mg/kg. The essentials: as §1
The subject of assay [8] is DMS-53. In words: Antitumor activity against human DMS53 cells xenografted in BALB/c nu/nu mouse assessed as reduction of tumor volume at 6 mg/kg, iv administered for 5 days a week measured after 21 days (RVb = 922 94 mm'3). The class given is functional, organism-based. Further details: dose 6 mg/kg. The essentials:
as §1

Assay [9] concerns DMS-53. The assay is described as follows: Antitumor activity against human DMS53 cell xenografted BALB/c nu/nu mouse assessed as reduction in tumor volume at 7.5 mg/kg, po administered for 3 times a week measured after 20 days (reference value: 997 155 mm'3). The class given is functional, organism-based. Further details: dose 7.5 mg/kg. The essentials:
as §2

Assay [10] concerns SK-N-MC. The assay is described as follows: Antiproliferative activity at human SK-N-MC cells after 72 hrs by MTT assay. The class given is functional, cell-based.
Assay [11] relates to MRC5. In words: Antiproliferative activity at human MRC5 cells after 72 hrs by MTT assay. The class given is functional, cell-based. The conditions noted are these: MRC5, 72 h.
Assay [12] relates to SK-N-MC. In words: Inhibition to 59Fe uptake from 59Fe-transferrin in human SK-N-MC cells at 25 uM after 3 hrs. Further details: scale not given: the % may be the effect or the level left. The class given is functional. The essentials: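 SK-N-MC cells labeled with 59Fe-transferrin (0.75 μM) for 3 h/37 °C with or without chelators (25 μM). Cells washed four times on ice with ice-cold PBS. Internalized 59Fe separated with Pronase (1 mg/mL) and expressed as % of control. Mean ± SD of three experiments.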

The subject of assay [13] is DMS-53. The assay is described as follows: Antiproliferative activity at human DMS53 cells after 72 hrs by MTT assay. The class given is functional, cell-based. As to conditions: Homo sapiens, DMS-53, 72 h.
Assay [14] concerns A549. In words: Antiproliferative activity at human A549 cells after 72 hrs by MTT assay. As to conditions: Homo sapiens, A549, 72 h. The class given is functional, cell-based.
The subject of assay [15] is SK-N-MC. In words: Induction of 59Fe mobilization in human SK-N-MC cells at 25 uM after 3 hrs by gamma-scintillation counter. The class given is functional. The method, boiled down:
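SK-N-MC cells prelabeled with 59Fe-transferrin (0.75 μM) for 3 h/37 °C, then washed four times on ice with ice-cold PBS. Cells reincubated with or without chelators (25 μM) for 3 h/37 °C. Released 59Fe given as % of cellular 59Fe. Mean ± SD of three experiments.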

Consider `CN(C(=S)NN=C(c1ccccn1)c1ccccn1)C1CCCCC1`, for which the outcome in assay [1], in [2], in assay [3], in assay [4], in assay [5] and in assay [6] was Active.
With `CCN(C)C(=S)NN=C(c1ccccn1)c1ccccn1`, the outcome in [7], in assay [8], in assay [5] and in assay [9] was Active.
As for `CNC(=S)N/N=C(\c1ccccc1)c1ccccn1`, in assay [10], the IC50 worked out at 18 nM.
Turning to `O=C(N/N=C/c1c(O)ccc2ccccc12)c1ccncc1`, the IC50 is over 10000 nM in assay [11], 1100 nM in assay [13], 2200 nM in assay [14] and 1100 nM in assay [10]. The results for the Activity in assay [12] and in assay [15] were 5.3% and 44.9%, respectively.
